A value given as a limit tells only on which side of the number the result lay.

Data set [1] has as its target T1, Anoctamin-1 (Homo sapiens) (UniProt Q5XXA6).
T1 sequence (whole entry): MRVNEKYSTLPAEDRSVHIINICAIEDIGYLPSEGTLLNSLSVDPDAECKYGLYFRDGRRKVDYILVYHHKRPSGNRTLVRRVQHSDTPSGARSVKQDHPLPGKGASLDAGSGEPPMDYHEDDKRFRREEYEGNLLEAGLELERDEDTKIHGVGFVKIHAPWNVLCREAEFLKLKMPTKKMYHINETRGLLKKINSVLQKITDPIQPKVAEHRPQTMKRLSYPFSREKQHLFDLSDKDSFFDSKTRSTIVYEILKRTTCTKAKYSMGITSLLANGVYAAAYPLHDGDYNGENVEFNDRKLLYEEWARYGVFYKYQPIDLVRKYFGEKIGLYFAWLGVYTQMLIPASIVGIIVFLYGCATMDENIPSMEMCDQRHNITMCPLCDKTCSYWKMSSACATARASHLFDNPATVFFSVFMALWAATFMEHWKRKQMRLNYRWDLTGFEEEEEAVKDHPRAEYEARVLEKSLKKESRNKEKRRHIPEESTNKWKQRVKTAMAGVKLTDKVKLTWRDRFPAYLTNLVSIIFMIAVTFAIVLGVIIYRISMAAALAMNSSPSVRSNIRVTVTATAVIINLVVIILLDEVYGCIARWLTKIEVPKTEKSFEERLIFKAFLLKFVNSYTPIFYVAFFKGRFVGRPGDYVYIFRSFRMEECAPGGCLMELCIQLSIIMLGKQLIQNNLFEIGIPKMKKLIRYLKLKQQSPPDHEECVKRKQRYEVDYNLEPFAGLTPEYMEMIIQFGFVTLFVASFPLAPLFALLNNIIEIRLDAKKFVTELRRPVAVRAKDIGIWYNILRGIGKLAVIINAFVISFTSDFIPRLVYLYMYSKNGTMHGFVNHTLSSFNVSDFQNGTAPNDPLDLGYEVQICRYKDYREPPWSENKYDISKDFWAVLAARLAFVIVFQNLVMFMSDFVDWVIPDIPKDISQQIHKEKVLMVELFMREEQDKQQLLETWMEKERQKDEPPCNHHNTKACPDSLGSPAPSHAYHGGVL
Briefly: Inhibition of human ANO1 channel expressed in HEK293 cells at 10 uM incubated for 10 mins by FLIPR assay relative to control. Format: cell-based. The gist of the method: (§1)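 HEK293 cells expressing human ANO1, 50,000 cells/well, plated overnight. Loaded with FLIPR Red membrane-potential dye in HEPES-buffered saline (pH 7.4) for 40-60 min at room temperature. Compound added for 10 min at room temperature, final DMSO 0.5%.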

Data set [2] concerns U138-MG. Briefly: Antiproliferative activity against human U138 cells overexpressing ANO1 assessed as reduction in cell viability at 100 uM measured after 72 hrs by Celltiter-glo assay. Format: functional. The gist of the method:
(§2)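 5.0×10^3 cells/well seeded, overnight, then compounds added as 1:4 serial dilutions in DMSO; viability read after 72 h with CellTiter-Glo luminescence. GI50 from fitted dose-response curves; triplicate wells, SD from three independent experiments. DMEM for U251 and U138, MEM for U87MG, both with 10% FBS and pen/strep, 37 °C, 5% CO2.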
A general note: ATP-based viability assays read luminescence as a measure of living cells.

Data set [3] can be described thus: Antiproliferative activity against mouse primary astrocytes assessed as reduction in cell viability at 100 uM measured after 72 hrs by Celltiter-Glo luminescent assay. The data set is classed as cell-based, Astrocyte. The gist of the method:
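Primary astrocytes isolated from adult mouse brain by a previously reported method. 5.0×10^3 cells/well, compound as 1:4 serial DMSO dilutions, CellTiter-Glo viability at 72 h.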

The target in data set [4] is T2, Anoctamin-1 (Mus musculus, UniProt Q8BHY3).
T2 sequence (Q8BHY3 whole entry): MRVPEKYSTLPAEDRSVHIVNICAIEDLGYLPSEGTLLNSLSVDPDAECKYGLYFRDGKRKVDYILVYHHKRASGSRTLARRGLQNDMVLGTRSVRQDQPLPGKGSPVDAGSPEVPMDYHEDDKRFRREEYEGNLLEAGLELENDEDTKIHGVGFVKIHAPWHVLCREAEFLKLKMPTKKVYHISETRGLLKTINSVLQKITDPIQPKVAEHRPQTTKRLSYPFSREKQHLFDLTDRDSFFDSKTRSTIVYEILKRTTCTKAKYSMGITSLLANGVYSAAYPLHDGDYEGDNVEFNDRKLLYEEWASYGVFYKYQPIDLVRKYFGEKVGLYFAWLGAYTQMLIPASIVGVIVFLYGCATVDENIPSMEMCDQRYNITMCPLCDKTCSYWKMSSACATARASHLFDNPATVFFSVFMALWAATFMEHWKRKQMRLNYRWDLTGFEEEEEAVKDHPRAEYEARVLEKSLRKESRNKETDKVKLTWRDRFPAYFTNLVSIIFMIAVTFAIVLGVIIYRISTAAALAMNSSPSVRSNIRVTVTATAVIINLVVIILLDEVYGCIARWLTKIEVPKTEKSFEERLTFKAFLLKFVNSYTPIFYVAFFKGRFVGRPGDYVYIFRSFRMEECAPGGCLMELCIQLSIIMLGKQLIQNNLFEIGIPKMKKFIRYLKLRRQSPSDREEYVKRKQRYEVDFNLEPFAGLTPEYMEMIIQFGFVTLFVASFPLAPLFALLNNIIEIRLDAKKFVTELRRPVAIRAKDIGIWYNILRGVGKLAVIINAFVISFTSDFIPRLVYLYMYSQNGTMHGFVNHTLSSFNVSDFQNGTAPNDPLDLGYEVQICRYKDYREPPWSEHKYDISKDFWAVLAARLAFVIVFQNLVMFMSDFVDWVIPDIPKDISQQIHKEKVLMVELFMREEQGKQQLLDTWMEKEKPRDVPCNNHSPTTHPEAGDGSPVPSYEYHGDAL
Briefly: Inhibition of GFP-fused mouse ANO1 channel expressed in HEK293A cells assessed as inhibition of ATP-induced channel current amplitude at membrane potential of +80 mV by patch clamp electrophysiology assay. The data set is classed as cell-based, HEK293-A. In a few lines: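 Whole-cell recording at room temperature in HEK293A cells transfected with GFP-mANO1, GFP-mANO2 or GFP-mTTYH1. 1 s ramps from +80 to -80 mV, holding potential -10 mV. For ANO1/ANO2: pipette CsCl 146 mM with Ca-EGTA-NMDG, pH 7.3; bath NaCl-based, pH 7.3. For TTYH1: Tris-aspartate pipette (pH 7.2) and Tris-HCl bath (pH 7.4), with […] and BaCl2 added to block K+ channels, and hypotonic (220 mOsm/kg) bath. Washout recordings assessed reversibility.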
(In patch-clamp work, channel activity is measured electrically.)

Data set [5] has as its target T3, Anoctamin-1 (Homo sapiens, UniProt Q5XXA6).
T3 sequence (Q5XXA6 whole entry): T1 sequence (whole entry)
In words: Inhibition of human ANO1 channel expressed in HEK293 cells incubated for 10 mins by FLIPR assay. The data set is classed as cell-based. In a few lines: as §1

The test system of data set [6] is U-251. In words: Antiproliferative activity against human U251 cells overexpressing ANO1 assessed as reduction in cell viability measured after 72 hrs by Celltiter-glo assay. The data set is classed as functional. In a few lines:
as §2

Data set [7] concerns U-87 MG. In words: Antiproliferative activity against human U87MG cells overexpressing ANO1 assessed as reduction in cell viability at 100 uM measured after 72 hrs by Celltiter-glo assay. The data set is classed as functional, U-87MG ATCC. The gist of the method: as §2
Data set [8] deals with U-87 MG. Briefly: Antiproliferative activity against human U87MG cells overexpressing ANO1 assessed as reduction in cell viability measured after 72 hrs by Celltiter-glo assay. The data set is classed as functional, U-87MG ATCC. The gist of the method: as §2
Data set [9] deals with U138-MG. Briefly: Antiproliferative activity against human U138 cells overexpressing ANO1 assessed as reduction in cell viability measured after 72 hrs by Celltiter-glo assay. Format: functional. In a few lines: as §2

The inhibition is the change of the read-out against control, counted positive when it falls. With `CC(C)(C)C1CCc2c(sc(NC(=O)c3ccccc3)c2C(N)=O)C1` (configuration not stated), in data set [1], the inhibition is 22%.
The same measure, in the same setting: next, `CC(C)(C)C(=O)Nc1sccc1C(N)=O`: below 10%.
As to `NC(=O)c1c(N)sc2c1CCC2`, in data set [1], the inhibition was 15.4%.
On the same count and under the same terms, to `NC(=O)c1c(NC(=O)c2ccco2)sc2c1CCC2` belongs 51.5%; to `NC(=O)c1c(NC(=S)NC(=O)c2ccc3c(c2)OCCO3)sc2c1CCC2`, 12.3%.
In general, IC50 refers to the concentration needed to halve the response being measured. As a reminder, the GI50 is the concentration giving 50% growth inhibition. Regarding `NC(=O)c1c(NC(=S)NC(=O)c2ccccc2Cl)sc2c1CCC2`, the inhibition at 100 µM in [2] and in data set [7] was below 50% each time. Moreover, the inhibition at 72 h, 100 µM in data set [3] was below 50%. The concentration for half-maximal inhibition (IC50) in data set [4] was determined as 3.12 µM; in data set [5] it was 2.29 µM. In addition, the inhibition in [1] was determined as 76.7%. In data set [6], the 50% growth inhibitory concentration (GI50) amounted to 94.6 µM.
Turning to `COc1cc(OC)cc(C(=O)NC(=S)Nc2sc3c(c2C(N)=O)CCC3)c1`, the inhibition in data set [1] was 46.1%.
Regarding `Cc1ncsc1C(=O)NC(=S)Nc1sc2c(c1C(N)=O)CCC2`, in data set [1], the inhibition was below 10%.
In data set [1], `NC(=O)c1c(NC(=S)NC(=O)c2cccc(Cl)c2)sc2c1CCC2` yielded an inhibition below 10%.
Take `COc1cc(C(=O)NC(=S)Nc2sc3c(c2C(N)=O)CCC3)cc(OC)c1OC`: the inhibition in data set [1] is below 10%.
`NC(=O)c1c(NC(=S)NC(=O)c2cccc(C(F)(F)F)c2)sc2c1CCC2`: in data set [1], the inhibition turned out to be 26.7%.
In turn, `CC(C)(C)C1CCc2c(sc(NC(=O)c3ccco3)c2C(N)=O)C1` (configuration not stated) showed an inhibition in data set [1] below 10%.
Still for that read-out and setting: next, `NC(=O)c1c(NC(=O)c2ccccc2)sc2c1CCCCC2`: 12.1%; `NC(=O)c1c(NC(=S)NC(=O)c2ccccc2)sc2c1CCCCC2`: 21.1%.
Consider `NC(=O)c1c(NC(=S)NC(=O)c2ccccc2)sc2c1CCC2`, for which the 50% growth inhibitory concentration (GI50) in data set [8] stood at 26 µM; in data set [6], 24.4 µM; in data set [9], 17.1 µM. The values for the half-inhibitory concentration (IC50) in [4] and in [5] were 2.63 µM and 2.83 µM, respectively. The same compound came in with an inhibition in data set [1] of 70.5%.
In data set [1], `NC(=O)c1c(N)sc2c1CCCCC2` showed an inhibition below 10%.

The values are drawn from ChEMBL document CHEMBL4706565, “Anti-glioma effects of 2-aminothiophene-3-carboxamide derivatives, ANO1 channel blockers” (Eur J Med Chem, 2020).
